In ChEMBL document CHEMBL1123812, “Pyrroloisoquinoline antidepressants. 2. In-depth exploration of structure-activity relationships” (J Med Chem, 1987):
Activity calls are given as the source filed them.

How the values were obtained:
[1] = organism: Rattus norvegicus; test: Ability to inhibit the uptake of tritiated norepinephrine (NE) at 0.1 uM concentration; assay type: functional
Summary of the method: (§1)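 Male Wistar rat brain synaptosomes (P2 fraction): hypothalamus for NE, striatum for DA, cerebral cortex for 5-HT. Buffer is Tris- or HEPES-buffered salt medium with glucose, ascorbate and nialamide, pH 7.4 at 37 °C. Preincubated 10 min at 37 °C with compound. Uptake started with [3H]NE 100–300 nM, [3H]DA 50–300 nM or [3H]5-HT 100–200 nM, incubated 3 min (DA) or 6–10 min (NE, 5-HT). Blanks held on ice. Filtered, counted by scintillation.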

[2] = biological target: Sodium-dependent dopamine transporter (Rattus norvegicus) (UniProt P23977); test: Inhibition of tritiated dopamine (DA) uptake at 0.1 uM concentration; assay type: functional; summary of the method: as §1
Sodium-dependent dopamine transporter (Rattus norvegicus), sequence (P23977 whole entry): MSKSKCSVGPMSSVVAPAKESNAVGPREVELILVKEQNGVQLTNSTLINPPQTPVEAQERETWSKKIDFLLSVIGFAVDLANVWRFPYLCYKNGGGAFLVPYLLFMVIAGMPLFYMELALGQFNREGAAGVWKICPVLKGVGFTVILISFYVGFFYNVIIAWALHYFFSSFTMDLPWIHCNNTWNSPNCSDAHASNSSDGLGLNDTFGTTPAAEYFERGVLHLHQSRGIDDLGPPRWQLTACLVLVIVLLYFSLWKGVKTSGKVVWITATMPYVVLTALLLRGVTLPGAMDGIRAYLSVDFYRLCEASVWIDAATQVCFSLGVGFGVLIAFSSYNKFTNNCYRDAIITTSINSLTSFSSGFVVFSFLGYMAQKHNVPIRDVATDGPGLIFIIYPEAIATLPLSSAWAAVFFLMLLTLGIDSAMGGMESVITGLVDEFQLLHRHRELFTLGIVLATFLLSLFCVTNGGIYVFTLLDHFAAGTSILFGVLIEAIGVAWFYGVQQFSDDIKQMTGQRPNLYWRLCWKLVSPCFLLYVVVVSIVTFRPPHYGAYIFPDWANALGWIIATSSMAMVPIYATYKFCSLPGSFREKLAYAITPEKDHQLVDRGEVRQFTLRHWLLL

[3] = biological target: Sodium-dependent serotonin transporter (Rattus norvegicus) (UniProt P31652); test: Inhibition of tritiated serotonin(5-HT) uptake at 0.1 uM concentration; assay type: functional; summary of the method: as §1
Sodium-dependent serotonin transporter (Rattus norvegicus), sequence (P31652 whole entry): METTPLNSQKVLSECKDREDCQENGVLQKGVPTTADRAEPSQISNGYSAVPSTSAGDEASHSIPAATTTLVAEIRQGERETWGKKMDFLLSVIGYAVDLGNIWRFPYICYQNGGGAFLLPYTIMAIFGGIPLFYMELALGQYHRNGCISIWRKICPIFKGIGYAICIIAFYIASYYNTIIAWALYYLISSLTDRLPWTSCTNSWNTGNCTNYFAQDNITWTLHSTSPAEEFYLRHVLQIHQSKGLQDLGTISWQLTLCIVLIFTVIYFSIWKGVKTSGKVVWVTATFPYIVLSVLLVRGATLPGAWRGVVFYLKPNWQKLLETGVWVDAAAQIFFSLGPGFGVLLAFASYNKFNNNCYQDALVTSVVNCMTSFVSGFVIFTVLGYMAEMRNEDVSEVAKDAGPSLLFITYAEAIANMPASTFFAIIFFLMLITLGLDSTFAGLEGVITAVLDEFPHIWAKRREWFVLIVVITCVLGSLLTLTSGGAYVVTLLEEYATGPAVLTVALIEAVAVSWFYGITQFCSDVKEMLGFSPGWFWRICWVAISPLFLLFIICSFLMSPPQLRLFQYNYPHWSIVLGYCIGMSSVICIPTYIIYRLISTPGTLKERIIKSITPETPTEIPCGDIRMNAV

[4] = organism: Mus musculus; test: Gross behavioral effects ascertained in mice; S indicates significant stimulant properties.; assay type: functional, organism-based
Summary of the method: (§2)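 Male Swiss Webster mice, 18–24 g, three per dose, given ip doses of 1, 3, 10, 30, 100 and 300 mg/kg. Observed for gross behavior and held for 4 days. Scored as weak (W), stimulant (S), depressant (D) or convulsant (C).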

[5] = biological target: Norepinephrine transporter (Rattus norvegicus, UniProt Q9WTR4); test: Inhibition of uptake of tritiated norepinephrine (NE) in rat synaptosomes; assay type: subcellular, Brain
Norepinephrine transporter, sequence (Q9WTR4 whole entry): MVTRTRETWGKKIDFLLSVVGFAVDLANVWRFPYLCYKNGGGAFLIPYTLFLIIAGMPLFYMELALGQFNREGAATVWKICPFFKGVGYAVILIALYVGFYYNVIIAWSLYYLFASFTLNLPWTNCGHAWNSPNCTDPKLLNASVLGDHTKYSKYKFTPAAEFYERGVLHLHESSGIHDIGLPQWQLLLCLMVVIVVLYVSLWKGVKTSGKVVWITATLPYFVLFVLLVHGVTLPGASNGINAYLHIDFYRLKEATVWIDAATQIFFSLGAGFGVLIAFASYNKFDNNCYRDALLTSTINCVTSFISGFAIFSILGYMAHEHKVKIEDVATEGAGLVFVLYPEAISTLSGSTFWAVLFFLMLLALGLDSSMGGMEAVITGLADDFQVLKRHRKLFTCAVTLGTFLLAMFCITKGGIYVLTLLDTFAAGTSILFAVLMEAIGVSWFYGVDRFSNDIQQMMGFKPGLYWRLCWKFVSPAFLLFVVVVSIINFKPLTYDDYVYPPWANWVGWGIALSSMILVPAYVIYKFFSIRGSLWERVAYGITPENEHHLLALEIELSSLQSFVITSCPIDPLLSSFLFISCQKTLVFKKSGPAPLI

[6] = organism: Mus musculus; test: Antagonism of tetrabenazine (TBZ)-induced depression measured in mice by motor activity; assay type: functional
Summary of the method: (§3)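 Nonfasted male Swiss Webster mice, 18–24 g, ten per dose level and in saline controls. Test compound given ip 30 min before tetrabenazine 32 mg/kg ip; dose expressed as free base. Motor activity and ptosis scored. Control response ≤90% corrected by Abbott's formula.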

[7] = biological target: Sodium-dependent dopamine transporter (Rattus norvegicus, UniProt P23977); test: Inhibition of the uptake of tritiated dopamine (DA) in rat synaptosomes; assay type: subcellular, Brain
Sodium-dependent dopamine transporter, sequence (P23977 whole entry): as the sequence (P23977 whole entry) above

[8] = organism: Mus musculus; test: Antagonism of tetrabenazine (TBZ)-induced depression in mice measured for ptosis; assay type: functional; summary of the method: as §3
[9] = organism: Mus musculus; test: Gross behavioral effects ascertained in mice; W indicates weak stimulant or depressant activity of little significance.; assay type: functional, organism-based; summary of the method: as §2
[10] = biological target: Norepinephrine transporter (Rattus norvegicus) (UniProt Q9WTR4); test: Ability to inhibit the uptake of [3H]norepinephrine (NE) 0.1 uM concentration at rat brain synaptosomes; assay type: functional, subcellular; summary of the method: as §1
Norepinephrine transporter (Rattus norvegicus), sequence (Q9WTR4 as listed by the source): as the sequence (Q9WTR4 whole entry) above

[11] = biological target: Sodium-dependent serotonin transporter (Rattus norvegicus) (UniProt P31652); test: Ability to inhibit the uptake of [3H]- serotonin(5-HT) 0.1 uM concentration at rat brain synaptosomes; assay type: functional, subcellular; summary of the method: as §1
[12] = biological target: Sodium-dependent dopamine transporter (Rattus norvegicus) (UniProt P23977); test: Ability to inhibit the uptake of [3H]dopamine (DA) 0.1 uM concentration at rat brain synaptosomes; assay type: functional, subcellular; summary of the method: as §1
[13] = biological target: T1, Adrenergic receptor alpha-1 (Rattus norvegicus, UniProt P15823+P23944+P43140); test: Binding affinity towards alpha-1 adrenergic receptor; assay type: protein assay
T1 sequence (P15823 whole entry): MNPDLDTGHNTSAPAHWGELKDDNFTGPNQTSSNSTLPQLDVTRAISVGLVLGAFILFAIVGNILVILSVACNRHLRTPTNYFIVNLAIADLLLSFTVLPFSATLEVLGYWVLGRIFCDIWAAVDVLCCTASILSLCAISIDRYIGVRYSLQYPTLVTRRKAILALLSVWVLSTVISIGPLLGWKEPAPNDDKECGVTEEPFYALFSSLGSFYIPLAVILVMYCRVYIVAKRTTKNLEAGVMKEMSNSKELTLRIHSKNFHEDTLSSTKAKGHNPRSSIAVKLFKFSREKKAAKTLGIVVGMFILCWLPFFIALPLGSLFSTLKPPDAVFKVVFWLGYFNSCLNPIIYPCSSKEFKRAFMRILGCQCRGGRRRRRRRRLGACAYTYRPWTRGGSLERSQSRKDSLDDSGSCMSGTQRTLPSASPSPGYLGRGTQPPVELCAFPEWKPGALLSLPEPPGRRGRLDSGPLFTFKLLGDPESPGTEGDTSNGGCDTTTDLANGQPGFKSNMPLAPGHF
T1 sequence (P23944 whole entry): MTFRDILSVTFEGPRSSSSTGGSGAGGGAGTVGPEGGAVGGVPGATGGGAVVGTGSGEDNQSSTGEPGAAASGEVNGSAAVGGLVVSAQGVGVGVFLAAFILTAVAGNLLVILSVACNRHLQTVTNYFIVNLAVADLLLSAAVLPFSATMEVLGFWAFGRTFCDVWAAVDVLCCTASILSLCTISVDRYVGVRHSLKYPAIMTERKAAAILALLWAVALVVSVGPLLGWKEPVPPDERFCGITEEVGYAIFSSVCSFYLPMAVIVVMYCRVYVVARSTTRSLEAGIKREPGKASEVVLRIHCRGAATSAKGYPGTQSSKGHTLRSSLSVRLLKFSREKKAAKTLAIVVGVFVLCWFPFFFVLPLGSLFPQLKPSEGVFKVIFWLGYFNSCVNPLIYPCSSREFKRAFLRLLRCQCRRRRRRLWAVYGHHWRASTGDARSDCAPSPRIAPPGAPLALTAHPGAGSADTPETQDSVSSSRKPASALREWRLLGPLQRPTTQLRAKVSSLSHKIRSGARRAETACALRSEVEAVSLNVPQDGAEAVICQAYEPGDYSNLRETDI
T1 sequence (P43140 whole entry): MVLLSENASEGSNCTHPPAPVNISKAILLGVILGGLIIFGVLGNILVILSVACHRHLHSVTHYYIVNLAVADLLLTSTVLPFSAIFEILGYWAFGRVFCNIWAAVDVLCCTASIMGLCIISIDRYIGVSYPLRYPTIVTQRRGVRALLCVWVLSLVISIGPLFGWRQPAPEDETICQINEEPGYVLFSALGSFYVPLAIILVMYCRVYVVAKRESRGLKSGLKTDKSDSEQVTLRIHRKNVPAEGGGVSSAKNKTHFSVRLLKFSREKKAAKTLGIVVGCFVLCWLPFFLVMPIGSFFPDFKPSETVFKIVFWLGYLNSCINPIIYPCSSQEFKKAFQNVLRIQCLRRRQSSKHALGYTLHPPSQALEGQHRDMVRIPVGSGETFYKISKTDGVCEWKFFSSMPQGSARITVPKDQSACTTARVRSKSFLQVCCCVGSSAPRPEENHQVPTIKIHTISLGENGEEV

[14] = biological target: D(2) dopamine receptor (Rattus norvegicus) (UniProt P61169); test: Binding affinity towards dopamine receptor D2 at 1.0 uM concentration
D(2) dopamine receptor (Rattus norvegicus), sequence (P61169 whole entry): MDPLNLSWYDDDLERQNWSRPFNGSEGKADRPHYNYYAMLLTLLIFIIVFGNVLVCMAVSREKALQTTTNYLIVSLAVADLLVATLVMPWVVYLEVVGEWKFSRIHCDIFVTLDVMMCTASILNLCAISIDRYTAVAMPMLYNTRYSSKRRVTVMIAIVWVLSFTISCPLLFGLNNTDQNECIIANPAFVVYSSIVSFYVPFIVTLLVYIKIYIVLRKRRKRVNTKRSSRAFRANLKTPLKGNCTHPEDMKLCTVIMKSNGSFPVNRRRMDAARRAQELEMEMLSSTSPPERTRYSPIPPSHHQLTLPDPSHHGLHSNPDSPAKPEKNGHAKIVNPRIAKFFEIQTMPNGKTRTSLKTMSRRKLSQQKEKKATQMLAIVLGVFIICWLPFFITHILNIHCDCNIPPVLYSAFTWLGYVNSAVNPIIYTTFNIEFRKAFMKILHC
Summary of the method: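 Rat brain crude synaptic membranes in 20 mM NaHEPES pH 7.5. Ligands: α1 cortex […] 0.4 nM, nonspecific with (-)-NE 100 μM, 30 min at 25 °C. […] D2 striatum [3H]spiperone 0.05 nM with (+)-butaclamol 1 μM, 45 min at 37 °C. S1 cortex [3H]5-HT 1 nM plus glutathione and MgCl2, with 5-HT 10 μM, 20 min at 37 °C. […] Samples filtered on GF/B and counted.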

[15] = tested on: Mus musculus; test: Ability to antagonise intraperitoneal dose; inactive (<10% antagonism) at 30 mg/kg is represented as I-30.; assay type: functional, organism-based; design: dose 30 mg/kg; summary of the method: as §3

| Structure (SMILES) | inhibition [2] [%] | Ki [5] [µM] | Ki [7] [µM] | ED50 ([6]; Mus musculus, read-out: ED50) [mg/kg] | ED50 ([8]; Mus musculus, read-out: ED50) [mg/kg] | further results |
| --- | --- | --- | --- | --- | --- | --- |
| Br.Fc1c(F)c(F)c([C@@H]2CN3CCC[C@H]3c3ccccc32)c(F)c1F | 0 | – | – | – | – | Inhibition [1]: 12%; inhibition [3]: 4% |
| Br.C[C@]1(c2ccccc2)CN2CCC[C@H]2c2ccccc21 | – | 0.00125 | 0.0074 | 27.2 | 0.44 | behavior [4]: Significant stimulant |
| Br.CCCCc1ccc([C@@H]2CN3CCC[C@H]3c3ccccc32)cc1 | – | – | – | > 30 | – | behavior [9]: Weak; inhibition [10]: 13%; inhibition [11]: 3%; inhibition [12]: 5% |
| Clc1cccc2c1[C@H]1CCCN1C[C@H]2c1ccccc1 | 45 | – | – | – | – | Inhibition [1]: 4%; inhibition [3]: 22% |
| Br.Clc1cccc2c1[C@H](c1ccccc1)CN1CCC[C@@H]21 | 6 | – | – | > 3 | > 3 | Inhibition [1]: 3%; inhibition [3]: 0% |
| Br.Nc1ccc([C@@H]2CN3CCC[C@@H]3c3ccccc32)cc1 | – | 0.0002 | 0.00086 | ~0.02 | ~0.01 | behavior [4]: Significant stimulant |
| Br.c1ccc([C@H]2CN3CCC[C@H]3c3ccsc32)cc1 | – | 0.0014 | 0.0052 | 5 | 0.79 | behavior [4]: Significant stimulant |
| Br.Oc1cccc([C@@H]2CN3CCC[C@H]3c3ccccc32)c1 | – | 0.0151 | 0.0448 | > 30 | 3.1 | behavior [4]: Stimulant |
| Br.Fc1c(F)c(F)c([C@@H]2CN3CCC[C@@H]3c3ccccc32)c(F)c1F | 14 | – | – | – | – | Inhibition [1]: 42%; inhibition [3]: 2% |
| C[C@H]1[C@H](c2ccccc2)c2ccccc2[C@@H]2CCCN21 | – | – | – | ~30 | 3.3 | behavior [9]: Weak; inhibition [10]: 62%; inhibition [11]: 15%; inhibition [12]: 17% |
| c1ccc([C@@H]2CN3CCC[C@@H]3c3ccccc32)cc1 (stereo in doubt; (+)-7b) | – | – | 0.0044 | – | – | ED50 [6]: 0.59 mg/kg; ED50 [8]: 0.05 mg/kg; Ki [13]: 0.083 µM |
| COc1cc2c(cc1OC)[C@H]1CCCN1C[C@H]2c1ccccc1 | – | 0.0537 | 0.015 | 15.1 | 3.8 | behavior [4]: Stimulant; inhibition [14]: 6% |
| Br.FC(F)(F)c1ccccc1[C@@H]1CN2CCC[C@@H]2c2ccccc21 | – | – | – | > 3 | > 3 | inhibition [10]: 42%; inhibition [11]: 2%; inhibition [12]: 14% |
| C#Cc1ccc([C@@H]2CN3CCC[C@@H]3c3ccccc32)cc1 | – | – | – | ~0.5 | ~0.5 | behavior [4]: Significant stimulant |
| Fc1ccc([C@@H]2CN3CCC[C@H]3c3ccccc32)cc1 | 43 | – | – | > 60 | > 10 | behavior [9]: Weak; Inhibition [1]: 61%; inhibition [3]: 3% |
| Br.c1ccc([C@H]2CN3CCC[C@H]3c3[nH]c4ccccc4c32)cc1 | – | 0.0023 | 0.0029 | 1.07 | 0.3 | behavior [4]: Significant stimulant |
| FC(F)(F)c1ccccc1[C@@H]1CN2CCC[C@H]2c2ccccc21 | – | – | – | – | – | inhibition [10]: 12%; inhibition [11]: 4%; inhibition [12]: 0% |
| N#Cc1ccccc1[C@@H]1CN2CCC[C@@H]2c2ccccc21 | – | – | – | > 3 | > 3 | inhibition [10]: 71%; inhibition [11]: 6%; inhibition [12]: 33% |
| COc1cccc2c1[C@H](c1ccccc1)CN1CCC[C@@H]21 | 0 | – | – | 20.7 | 13.9 | behavior [9]: Weak; Inhibition [1]: 5%; inhibition [3]: 31% |
| Clc1cccc([C@@H]2CN3CCC[C@H]3c3ccccc32)c1 | 67 | 0.1 | – | – | – | inhibition [3]: 11% |

Second part, led by results:

| inhibition [2] [%] | Ki [5] [µM] | Ki [7] [µM] | Structure (SMILES) | ED50 ([6]; Mus musculus, read-out: ED50) [mg/kg] | ED50 ([8]; Mus musculus, read-out: ED50) [mg/kg] | further results |
| --- | --- | --- | --- | --- | --- | --- |
| – | 0.00085 | 0.0101 | Br.Oc1cccc([C@@H]2CN3CCC[C@@H]3c3ccccc32)c1 | > 10 | 0.11 | behavior [4]: Significant stimulant |
| – | – | 1.34 | c1ccc([C@@H]2CN3CCC[C@@H]3c3ccccc32)cc1 (stereo in doubt; (-)-7b) | – | – | ED50 [6]: >30 mg/kg; ED50 [8]: 8.3 mg/kg; Ki [13]: 0.262 µM |
| 19 | – | – | Br.c1ccc([C@@H]2CN3CCCCC[C@H]3c3ccccc32)cc1 | ~40 | ~40 | behavior [9]: Weak; inhibition [10]: 13%; inhibition [11]: 6% |
| 26 | – | – | Br.Oc1ccc([C@@H]2CN3CCC[C@H]3c3ccccc32)cc1 | – | 2 | behavior [9]: Partial stimulant; Inhibition [1]: 78%; inhibition [14]: 59%; ED50 [15]: inactive |
| – | 2.57 | 7.69 | FC(F)(F)c1cccc([C@@H]2CN3CCC[C@@H]3c3ccccc32)c1 (stereo in doubt; (-)-37b) | – | – | Ki [13]: 0.03 µM |
| -3 | – | – | COc1ccccc1[C@@H]1CN2CCC[C@H]2c2ccccc21 | – | – | Inhibition [1]: 65%; inhibition [3]: -2% |
| 7 | – | – | FC(F)(F)c1ccc([C@@H]2CN3CCC[C@H]3c3ccccc32)cc1 | – | – | inhibition [10]: -1%; inhibition [11]: 15% |
| 35 | 0.0161 | – | Br.COc1cccc([C@@H]2CN3CCC[C@H]3c3ccccc32)c1 | > 60 | > 60 | behavior [9]: Weak |
